Article PMC5508335 (Journal of Veterinary Internal Medicine, 2017)

Legend:
[1] = system: New Zealand rabbits with dilated cardiomyopathy induced by doxorubicin; assay: Doxorubicin-induced dilated cardiomyopathy in New Zealand rabbits; assay type: in vivo, rabbit
healthy beagle dogs = details: oral administration, ref previous studies performed by these authors; cited from earlier work
[2] = system: dogs with spontaneously-arising glioma and meningioma; assay type: in vivo, dog; details: six dogs
Outline: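 Dogs with spontaneously arising glioma or meningioma received the oral test compound together with conventional therapies. Tolerability was assessed, with serial clinical and MRI outcome assessments.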

[3] = system: canine, human, and murine glioma cell lines; assay: In vitro sensitivity of glioma cell lines; assay type: cell-based; details: monotherapy, biologically relevant exposures
Outline: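 Murine, canine and human glioma cell lines were tested for in vitro sensitivity to the test compound and to radiation, each given as monotherapy. PC-3 expression in the same lines was also evaluated.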

equine neutrophils = assay: neutrophil respiratory burst, luminol chemoluminescence, opsonized zymosan; assay type: cell-based, horses; details: TX 0.5 to 20 μM; dose dependent
dogs with MUE = assay: Retrospective survival of dogs with MUE given cytarabine CRI; assay type: in vivo, dog; details: 22 dogs, at least 1 CRI treatment; range 61 – 1312
[4] = distribution of danofloxacin and tulathromycin in plasma, ISF and PELF by age; assay type: in vivo, calves; details: non‐linear mixed effect modeling
[5] = system: healthy purpose-bred cats; details: in vivo
[6] = crossover study of IV dipyrone to control fever; assay type: in vivo, horses; details: single 30 mg/kg IV, 6 hours post administration, versus placebo
thyroid TT4 response = assay: TSH stimulation test, serum TT4; assay type: in vivo, dog; details: 6 dogs, oral hydrocortisone for 90 days
diabetic cats = assay: One-year randomized trial of insulin types in diabetic cats; assay type: in vivo, cat; details: BID insulin, glargine=24, PZIR=22
dogs with EPI = assay: Oral cobalamin supplementation in dogs with EPI, serum cobalamin; assay type: in vivo, dog; details: daily cyanocobalamin tablets, 28–199 days; 10 dogs; at inclusion 204
Outline: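 Dogs entered with EPI diagnosed by subnormal serum cTLI (reference 5–35 μg/L) and an initial serum cobalamin of 350 ng/L or less (reference 234–811 ng/L). All received daily oral cyanocobalamin tablets at 1 mg/tablet.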

[7] = 2 mg/kg every 12 hours for 30 days

O=C(N/N=C/c1cccs1)c1ccc2c(c1)OCO2 [LASSBio 294]
E'/A' ratio [1, 7]: < 1
E/A ratio [1, 7]: < 1
increase of FS ([1]; 2 mg/kg every 12 hours, n = 7, second week): 35%
increase of shortening fraction (healthy beagle dogs): 19.1%

C=CCc1cccc(/C=N/NC(=O)CN2CCN(Cc3ccccc3)CC2)c1O [PAC‐1]
partial responses [2]: 3 dogs
in vitro sensitivity of glioma cell lines [3]: show in vitro sensitivity

CC/C(=C(\c1ccccc1)c1ccc(OCCN(C)C)cc1)c1ccccc1 [TX, Tamoxifen]
neutrophil respiratory burst induced by opsonized zymosan (equine neutrophils): inhibits neutrophil respiratory burst

Nc1ccn([C@@H]2O[C@H](CO)[C@@H](O)[C@@H]2O)c(=O)n1 [cytarabine]
Survival, median (dogs with MUE): 258.5 days

CN1C[C@@H]2C[C@H]1CN2c1cc2c(cc1F)c(=O)c(C(=O)O)cn2C1CC1 [danofloxacin]
age as covariate in plasma concentration differences [4]: not for danofloxacin treated calves

Cc1cccc([C@H](C)c2cnc[nH]2)c1C [dexmedetomidine]
cats with successful emesis [5]: 58%

Cc1c(N(C)CS(=O)(=O)O)c(=O)n(-c2ccccc2)n1C [dipyrone, Dipyrone]
control of fever [6]: effectively controlled fever

C[C@]12CCC(=O)C=C1CC[C@@H]1[C@@H]2[C@@H](O)C[C@@]2(C)[C@H]1CC[C@]2(O)C(=O)CO [hydrocortisone]
mean basal serum TT4 concentration (thyroid TT4 response): 0.32 µg/dL

PZIR: human-recombinant protamine zinc insulin
cats achieving remission (diabetic cats): 23%

cyanocobalamin [CBL]
median serum CBL concentration after supplementation (dogs with EPI): 1,113 ng/L
